Experimental data pooled from the literature.
Protocols differ between the studies behind these lines.
Target: Vascular endothelial growth factor receptor 1 (FLT1, Homo sapiens, UniProt P17948)

Compound	test	conditions	endpoint	result
CCN(CC)CCNC(=O)c1c(C)[nH]c(/C=C2\C(=O)Nc3ccc(F)cc32)c1C	enzyme activity, inhibitor	10 µM	inhibition	102%
Cc1ccc(NC(=O)c2ccc(C)c(C(F)(F)F)c2)cc1C#Cc1nn(C2CCC(O)CC2)c2ncnc(N)c12 (stereo not drawn)	cell-free assay	10 µM	remaining signal	3%
O=C1NC(=O)c2cc(Nc3ccc(F)cc3)c(Nc3ccc(F)cc3)cc21	cell-free assay	0.5 µM	remaining signal	81.5%
Cc1ccc(C(=O)Nc2ccc(CN3CCN(C)CC3)c(C(F)(F)F)c2)cc1C#Cc1cnc2cccnn12	cell-free assay	23.5 nM	remaining signal	33%
Cc1ccc(Nc2nccc(N(C)c3ccc4c(C)n(C)nc4c3)n2)cc1S(N)(=O)=O	enzyme activity, inhibitor	10 µM	inhibition	102%
C=CC(=O)Nc1cc(Nc2nccc(Nc3cc(Cl)c(F)cc3C(C)(C)O)n2)c(OC)cc1N1CC[C@@H](N(C)C)C1	enzyme activity, inhibitor	1 µM	inhibition	0%
N#CC1(c2ccccn2)CCN(Cc2cc(C(=O)N3CCCC3)c(=O)n3ccccc23)CC1	cell-free assay, competition with immobilised ligand	1 µM	remaining binding	100%
CNCc1ccc(-c2cc(-c3nc(-c4ccc(S(=O)(=O)C(C)C)cc4)cnc3N)on2)cc1	enzyme activity, inhibitor	2 µM	inhibition	83%
COc1cc(Nc2cnc(C#N)c(O[C@H](C)CN(C)C)n2)ncc1-c1cnn(C)c1	enzyme activity, inhibitor, radiometric	1 µM	remaining activity	90%
CC/C(=N\NC(=O)NCc1cccc(O)c1)c1ccc(O)c(C)c1O	enzyme activity, inhibitor	0.1 µM	inhibition	2.5%
Cc1ccc(NC(=O)c2ccc(CN3CCN(C)CC3)cc2)cc1Nc1nc(-c2cccnc2)cs1	cell-free assay	0.5 µM	remaining signal	96.4%
Cc1ccc(-n2nc(C(C)(C)C)cc2NC(=O)Nc2ccc(OCCN3CCOCC3)c3ccccc23)cc1	enzyme activity, inhibitor	10 µM	inhibition	96%
C[C@@H](c1cccc(C#N)c1)n1cc(Cl)cc(C(N)=O)c1=N	cell-free assay, competition with immobilised ligand	1 µM	remaining binding	100%
CCCS(=O)(=O)Nc1ccc(F)c(C(=O)c2c[nH]c3ncc(-c4ccc(Cl)cc4)cc23)c1F	enzyme activity, inhibitor	1 µM	inhibition	< 10%
O=C(Nc1cnn(-c2csc(C(=O)NC3COC3)c2)c1)Nc1c(F)cccc1Cl	enzyme activity, inhibitor	5 µM	remaining activity	86.1%
Cc1cc(-n2nc(Cc3cc(F)cc(C(F)(F)F)c3)nc2C)ccc1C(N)=O	cell-free assay, competition with immobilised ligand	1 µM	remaining binding	100%
COc1cc2ncnc(Nc3ccc(Oc4ccccc4)cc3C)c2cc1OC	enzyme activity, inhibitor	1 µM	inhibition	-2%
CC(C)(C)c1nc2c(s1)c1nc(N)ncc1c1ccc(NS(=O)(=O)c3c(F)cccc3F)c(F)c12	enzyme activity, inhibitor, radiometric	1 µM	remaining activity	111%
COc1cc(-c2cn(C3CCc4c(F)cccc4N(CC(F)(F)F)C3=O)nn2)ccc1-n1cnc(C)c1 (stereo not drawn)	cell-free assay, competition with immobilised ligand	1 µM	remaining binding	97%
COc1cc(/C=C/C(=O)CC(=O)/C=C/c2ccc(O)c(OC)c2)ccc1O	enzyme activity, inhibitor	1 µM	activity vs control	67%
Cc1ccc(C(=O)NCc2ccsc2)cc1C#Cc1cn(C(C)C)c2ncnc(N)c12	enzyme activity, inhibitor	1 µM	activity vs control	-1%
C[C@H](c1ccc(F)cc1)N(Cc1cccc(C(=O)O)c1)C(=O)c1cnc2ccccc2c1	cell-free assay, competition with immobilised ligand	1 µM	remaining binding	100%
CCCOc1ccc(OC)c(F)c1C(=O)c1ccc(C(=O)N[C@@H]2CNC[C@H]2NC(=O)c2ccc3[nH]ncc3c2)cc1	enzyme activity, inhibitor	10 µM	remaining activity	35%
CCN(CC)c1ccc(C2=NNC(=O)CC2C)cc1[N+](=O)[O-] (stereo not drawn)	enzyme activity, inhibitor	10 µM	remaining activity	104%
CCCOc1ccc([C@@H]2[C@@H](C(=O)O)[C@H](c3ccc4c(c3)OCO4)CN2CC(=O)Nc2c(CC)cccc2CC)cc1	cell-free assay, competition with immobilised ligand	1 µM	remaining binding	94%
O=C(Nc1cnn(-c2csc(C(=O)NC3COC3)c2)c1)Nc1ccccc1Cl	enzyme activity, inhibitor	5 µM	remaining activity	101%
CC(C)CC(=O)N1CCc2nc(-c3ccc(Br)cc3)nc(N(C)Cc3ccccc3)c2C1	cell-free assay, competition with immobilised ligand	0.1 µM	remaining binding	100%
Cc1cnc(NC2CCOCC2)nc1-n1cnc(C(=O)NC(CN)c2cc(F)cc(Cl)c2)c1 (stereo not drawn)	enzyme activity, inhibitor, radiometric	1 µM	remaining activity	92%
CS(=O)(=O)N1CCCC(NC(=O)[C@H](CCC2CCCCC2)NC(=O)c2ccc(CNc3ncnc4c3nnn4-c3ccccc3)cc2)C1 (stereo partly drawn)	cell-free assay, competition with immobilised ligand	0.1 µM	remaining binding	86%
Nc1nc(NC2CCCCC2)sc1C(=O)c1ccccc1	enzyme activity, inhibitor	10 µM	remaining activity	57%
